According to publication PMC6339461 (Bioorganic & medicinal chemistry letters, 2018):
Entries after “also recorded” stand apart in the source; their conditions may differ.

Experiments:
[1] = solubility in DMSO and buffer; format: physicochemical; conditions: in both DMSO and buffer; compared with hit 7a
HeLa = experiment: cytotoxicity in HeLa cells; format: cell-based; conditions: concentrations up to 100 μM
[2] = parallel artificial membrane permeability assay; format: in vitro ADME; conditions: for permeability, result in words: PAMPA
HepG2 = experiment: cytotoxicity in HepG2 cells; format: cell-based; conditions: concentrations up to 100 μM
TDP2 = biological target: T1, TDP2 (Danio rerio, UniProt Q5XJA0); experiment: fluorescence-based biochemical assay measuring the catalytic activity of TDP2
T1 sequence (Q5XJA0 121-369): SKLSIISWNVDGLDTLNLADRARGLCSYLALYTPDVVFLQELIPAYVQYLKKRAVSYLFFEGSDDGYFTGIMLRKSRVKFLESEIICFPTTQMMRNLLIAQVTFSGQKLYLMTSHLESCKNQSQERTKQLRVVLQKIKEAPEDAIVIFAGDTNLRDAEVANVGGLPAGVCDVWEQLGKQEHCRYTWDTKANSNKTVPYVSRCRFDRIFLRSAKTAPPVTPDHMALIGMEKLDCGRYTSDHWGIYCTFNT
In short: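 TDP2 catalytic activity measured with a fluorescence read-out. IC50 values are the mean of three independent experiments, each run in triplicate.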

SMILES	cytotoxicity in HeLa, result in words (HeLa)	permeability, result in words [2]	cytotoxicity in HepG2, result in words (HepG2)	also measured
O=C(Nc1nc2cc(-c3ccccc3)ccn2n1)c1cccc([N+](=O)[O-])c1 [Compound 17a]				solubility profile, result in words [1]: better solubility profile
O=C(Nc1nc2cc(-c3ccccc3)ccn2n1)c1cccc(Cl)c1 [Compound 17e]	no cytotoxicity	borderline Pe value; also recorded: good cellular permeability	no cytotoxicity	Pe value, times higher than that of 1 ([2]; relative to 1): about 10 times; permeability in PAMPA, fold higher than the hit compound ([2]; relative to hit compound): 6 fold
O=C(Nc1nc2cc(-c3ccccc3)ccn2n1)c1ccc(F)cc1Cl [Compound 17o]				TDP2 inhibition, result in words (TDP2): further reduced activity
O=C(Nc1nc2cc(-c3cccnc3)ccn2n1)c1cccc(Cl)c1 [Compound 17z]	no cytotoxicity	good cellular permeability; also recorded: excellent cell permeability	no cytotoxicity	fold increase in permeability versus 17e ([2]; relative to 17e): 7 fold
